Experimental data as given in the RNAGym collection of RNA variant scans (doi:10.1126/science.aae0568).
Variants at the floor of the assay were thinned out.

B1: tRNA (parent)
chain: GUUCCGUUGGCGUAAUGGUAACGCGUCUCCCUCCUAAGGAGAAGACUGCGGGUUCGAGUCCCGUACGGAACG

Variants of: B1
Assay: yeast fitness relative to wild type (ratio to wild type); higher = fitter; tRNA-Arg(CCU), competitive growth, 37 C, YPD
In short: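 A pool of Saccharomyces cerevisiae strains, each with a tRNA-Arg(CCU) gene variant at the native genomic locus, was competed in YPD at 37°C for 24 hours across six parallel replicates. The variants had been chemically synthesised at a 3% per-site mutation rate over 69 sites, and gene amplicons before and after competition were read by 100-nucleotide paired-end sequencing. Darwinian fitness relative to wild type rested on changes in genotype frequencies. Genotypes required ≥ 100 starting reads, and estimates < 0.5 were set to 0.5.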

Row | Variant | yeast fitness
1 | GUUCCGUUGGCGUAAUGGUAACGCGUCUCUUUCCUAAGGAGAAGACUGAGGGUUCGAGUCCCGUACGGAACG [C30U C31U C49A] | ≤ 0.5
2 | GUUCCGUUGGCGUAAUGGUAACGCGUCUCUCUCCUAAGGAGAAGACUGGGGGUUCGAGUCUCGUACGGAACG [C30U C49G C61U] | 0.547
3 | GUUCCGUUGGCGUAAUGGUAACGCGUCUCUCUCCUAAGGAGAAGACUGCGGGUUCGAGUCGCGUCCGGAACG [C30U C61G A65C] | ≤ 0.5
4 | GUUCCGUUGGCGUAAUGGUAACGCGUCUCUCUCCUAAGGAGAAGACUGCGGGUUAGAGUCCUGUACGGAACG [C30U C55A C62U] | ≤ 0.5
5 | GUUCCGUUGGCGUAAUGGUAACGCGUCUCUCUCCUAAGGAGAAGAUUGCGGGUUCGAGUCCCGUCCGGAACG [C30U C46U A65C] | 0.658
6 | GUUCCGUUGGCGUAAUGGUAACGCGUCUCUCUCUUAUGGAGAAGACUGCGGGUUCGAGCCCCGUUCGGAACG [C30U C34U A37U U59C A65U] | ≤ 0.5
7 | GUUCCGUUGGCGUAAUGGUAACGCGUCUCUCUCCUAAGGAGAAGACUGCGGGUUCGAGUGACGUACGGGACG [C30U C60G C61A A69G] | ≤ 0.5
8 | GUUCCGUUGGCGUAAUGGUAACGCGUCUCUUUCCUAAGGAGAAGACUGCGGGUUCGAGUCCCGUACGGACCG [C30U C31U A70C] | 0.784
9 | GUUCCGUUGGCGUAAUGGUAACGCGUCUCUCUGCUAAGGAGAAGACUGCGGGUUCGAGUCCCGUCCGGAACG [C30U C33G A65C] | 0.577
10 | GUUCCGUUGGCGUAAUGGUAACGCGUCUCUCUCCUAAGGAGAAGACUGCGGGUUCGAGUCGCGUACGGAACG [C30U C61G] | 0.671
11 | GUUCCGUUGGCGUAAUGGUAACGCGUCUCUCUCGUAAGAAGAAGACUGGGGGUUCGAGUCUCGUACGGAACG [C30U C34G G39A C49G C61U] | ≤ 0.5
12 | GUUCCGUUGGCGUAAUGGUAACGCGUCUCUCUACUAAGAAGAAGACUGCGGGUUCGAGUCCCGUACGGAACG [C30U C33A G39A] | ≤ 0.5
13 | GUUCCGUUGGCGUAAUGGUAACGCGUCUCUCUCGUAAGGAGAAGACUGCGGGCUCGAGUCCCGUACGGCACG [C30U C34G U53C A69C] | ≤ 0.5
14 | GUUCCGUUGGCGUAAUGGUAACGCGUCUCUCUCCUAAGGAGAAGAGUGUGGGUUCGAGUCCCGUACGGCACG [C30U C46G C49U A69C] | ≤ 0.5
15 | GUUCCGUUGGCGUAAUGGUAACGCGUCUCUUUCCUAAGGCGAAGACUGCGGGUUCGAGUCCCGUCCGGAACG [C30U C31U A40C A65C] | ≤ 0.5
16 | GUUCCGUUGGCGUAAUGGUAACGCGUCUCUCUCCUAAGGAGAAGAUUGCGGGUUCGUGUCCCGUACGGAACG [C30U C46U A57U] | 0.515
17 | GUUCCGUUGGCGUAAUGGUAACGCGUCUCUGUCCUAAGCAGAAGACUGCGGGUUAGAGUCCUGUACGGAUCG [C30U C31G G39C C55A C62U A70U] | ≤ 0.5
18 | GUUCCGUUGGCGUAAUGGUAACGCGUCUCUCUCCUAAGGAGAAGAGUGCGGAUUCGAGUCCCGUACGGAACG [C30U C46G G52A] | 0.6
19 | GUUCCGUUGGCGUAAUGGUAACGCGUCUCUCUCCUAAGGAGAAGAUUGCGGGUUCGAGUCCCGUACGGAGCG [C30U C46U A70G] | 0.601

Row | Variant | yeast fitness
20 | GUUCCGUUGGCGUAAUGGUAACGCGUCUCUCUCAUGAGGAGAAGACUGCGGGUUCGAGUUCCGUACGGAUCG [C30U C34A A36G C60U A70U] | ≤ 0.5
21 | GUUCCGUUGGCGUAAUGGUAACGCGUCUCUCUCGUAAGGCGAAGACUGGGGGUUCGAGUCCCGUACGCAACG [C30U C34G A40C C49G G68C] | ≤ 0.5
22 | GUUCCGUUGGCGUAAUGGUAACGCGUCUCUCUCCUAAGGAGAAGACUGUGGAUUCGAGUCCCGUACGGAACG [C30U C49U G52A] | 0.584
23 | GUUCCGUUGGCGUAAUGGUAACGCGUCUCUCUCCUAAGGAGAAGAUUGCAGGUUCGAGUCCCGUACGGGACG [C30U C46U G50A A69G] | 0.605
24 | GUUCCGUUGGCGUAAUGGUAACGCGUCUCUCUCCUAAGGAGAAGACUGGGGGUUCGAGUCCCGUACGGAACG [C30U C49G] | 0.718
25 | GUUCCGUUGGCGUAAUGGUAACGCGUCUCUCUCCUAAGGAGAAGACUGAGGGUUCGAGUCCCGUACGGAACG [C30U C49A] | 0.547
26 | GUUCCGUUGGCGUAAUGGUAACGCGUCUCUUUCCUAGGGAGAGGACUGCGGGUUCGAGUCCCGUACGGAACG [C30U C31U A37G A43G] | ≤ 0.5
27 | GUUCCGUUGGCGUAAUGGUAACGCGUCUCUUUCCUAAGGAGAAGACUGCGGGUUCGGGUCCCGUACGGAACG [C30U C31U A57G] | 0.75
28 | GUUCCGUUGGCGUAAUGGUAACGCGUCUCUGUUCUACGGAGAAGACUGCGGGUUCGAGUCCCGUCCGGAACG [C30U C31G C33U A37C A65C] | ≤ 0.5
29 | GUUCCGUUGGCGUAAUGGUAACGCGUCUCUGUCCUAAGGAGAAGACUGCGGGUUCGAGUCCCGUCCGGAACG [C30U C31G A65C] | 0.821
30 | GUUCCGUUGGCGUAAUGGUAACGCGUCUCUGUCCUAAGGAGAAGACUGCGGGUUCGUGUCCCGUACGGAACG [C30U C31G A57U] | ≤ 0.5
31 | GUUCCGUUGGCGUAAUGGUAACGCGUCUCUCUCGUAACGAGAAGACUGCGGGUUCGAGUCCCGUCCGGAACG [C30U C34G G38C A65C] | 0.537
32 | GUUCCGUUGGCGUAAUGGUAACGCGUCUCUCUCCUAAGGAGAAGAAUGCGGGUUCGAGUCCCGUAUGGAACG [C30U C46A C66U] | 0.83
33 | GUUCCGUUGGCGUAAUGGUAACGCGUCUCUCUCGUAAGGAGAAGACUGCGGGUUCGAGUCCCGUACGGAACG [C30U C34G] | 0.715
34 | GUUCCGUUGGCGUAAUGGUAACGCGUCUCUCUCCUAAGGAGAAGACUGCGGGUUCGAGUUCCGUACGGAACG [C30U C60U] | 0.734
35 | GUUCCGUUGGCGUAAUGGUAACGCGUCUCUCUCCUAAGGAGAAGACUGCGGGUUCGAGUACCGUACGGAACG [C30U C60A] | 0.593
36 | GUUCCGUUGGCGUAAUGGUAACGCGUCUCUCUCCUAAGGAGAAGACUGCGGGUUCGAGUGCCGUACGGAACG [C30U C60G] | 0.661
37 | GUUCCGUUGGCGUAAUGGUAACGCGUCUCUCUGCUAAGGAGAAGACUGCGGGUUCGAGUCCCGUACGGAACG [C30U C33G] | 0.691
38 | GUUCCGUUGGCGUAAUGGUAACGCGUCUCUCUUCUAAGGAGAAGACUGCGGGUUCGAGUCCCGUACGGAACG [C30U C33U] | 0.669
